Tests used:
Type in all cases: functional
SN12C = assay: Growth inhibition of human SN12C cells incubated for 48 hrs by sulforhodamine B assay
How it was run: (§1)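 NCI 60 human tumour cell line panel, five-dose study at 0.01, 0.1, 1, 10 and 100 µM, 48 h incubation. Sulforhodamine B protein-binding dye end point. GI50 (50% decrease in net cell growth), TGI (total growth inhibition) and LC50 (net 50% loss of initial cells) read from log concentration versus % growth inhibition curves.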

SK-MEL-28 = assay: Growth inhibition of human SK-MEL-28 cells incubated for 48 hrs by sulforhodamine B assay; settings: SK-MEL-28, 48 h; how it was run: as §1
SNB-19 = assay: Growth inhibition of human SNB19 cells incubated for 48 hrs by sulforhodamine B assay; settings: SNB-19, 48 h; how it was run: as §1
MDA-MB-468 = assay: Growth inhibition of human MDA-MB-468 cells incubated for 48 hrs by sulforhodamine B assay; settings: MDA-MB-468, 48 h
How it was run: (§2)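 NCI-60 five-dose screen at 0.01, 0.1, 1, 10 and 100 µM, 48 h incubation, sulforhodamine B end point. GI50 (50% decrease in net growth), TGI (total growth inhibition) and LC50 (net 50% loss of initial cells) taken from log concentration versus % growth inhibition curves.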

COLO 205 = assay: Growth inhibition of human COLO205 cells incubated for 48 hrs by sulforhodamine B assay; settings: COLO 205, 48 h; how it was run: as §2
MDA-MB-231 = assay: Growth inhibition of human MDA-MB-231 cells incubated for 48 hrs by sulforhodamine B assay; settings: MDA-MB-231, 48 h; how it was run: as §2
OVCAR-5 = assay: Growth inhibition of human OVCAR5 cells incubated for 48 hrs by sulforhodamine B assay; settings: OVCAR-5, 48 h; how it was run: as §2
A498 = assay: Growth inhibition of human A498 cells incubated for 48 hrs by sulforhodamine B assay; settings: A498, 48 h; how it was run: as §2
SW-620 = assay: Growth inhibition of human SW620 cells incubated for 48 hrs by sulforhodamine B assay; settings: SW-620, 48 h; how it was run: as §1
ACHN = assay: Growth inhibition of human ACHN cells incubated for 48 hrs by sulforhodamine B assay; how it was run: as §2
K562 = assay: Growth inhibition of human K562 cells incubated for 48 hrs by sulforhodamine B assay; settings: K562, 48 h; how it was run: as §2
SF-268 = assay: Growth inhibition of human SF268 cells incubated for 48 hrs by sulforhodamine B assay; settings: SF-268, 48 h; how it was run: as §1
SK-MEL-2 = assay: Growth inhibition of human SK-MEL-2 cells incubated for 48 hrs by sulforhodamine B assay; settings: SK-MEL-2, 48 h; how it was run: as §1
HCT-116 = assay: Growth inhibition of human HCT116 cells incubated for 48 hrs by sulforhodamine B assay; settings: HCT-116, 48 h; how it was run: as §2
NCI-H322M = assay: Growth inhibition of human NCI-H322M cells incubated for 48 hrs by sulforhodamine B assay; how it was run: as §2
IGROV-1 = assay: Growth inhibition of human IGROV1 cells incubated for 48 hrs by sulforhodamine B assay; settings: IGROV-1, 48 h; how it was run: as §2
LOX IMVI = assay: Growth inhibition of human LOXIMVI cells incubated for 48 hrs by sulforhodamine B assay; how it was run: as §2
HCC 2998 = assay: Growth inhibition of human HCC2998 cells incubated for 48 hrs by sulforhodamine B assay; settings: HCC 2998, 48 h; how it was run: as §2
CCRF-CEM = assay: Growth inhibition of human CCRF-CEM cells incubated for 48 hrs by sulforhodamine B assay; how it was run: as §2
DU-145 = assay: Growth inhibition of human DU145 cells incubated for 48 hrs by sulforhodamine B assay; settings: DU-145, 48 h; how it was run: as §2
SF-539 = assay: Growth inhibition of human SF539 cells incubated for 48 hrs by sulforhodamine B assay; settings: SF-539, 48 h; how it was run: as §1
786-0 = assay: Growth inhibition of human 786-0 cells incubated for 48 hrs by sulforhodamine B assay; settings: 786-0, 48 h; how it was run: as §2
A549 = assay: Growth inhibition of human A549/ATCC cells incubated for 48 hrs by sulforhodamine B assay; settings: A549, 48 h; how it was run: as §2
NCI/ADR-RES = assay: Growth inhibition of human NCI/ADR-RES cells incubated for 48 hrs by sulforhodamine B assay; how it was run: as §2
HL-60(TB) = assay: Growth inhibition of human HL-60(TB) cells incubated for 48 hrs by sulforhodamine B assay; settings: HL-60, 48 h
How it was run: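 NCI-60 five-dose screen at 0.01, 0.1, 1, 10 and 100 µM for 48 h, sulforhodamine B read-out. GI50 taken from log concentration versus % growth inhibition curves as the concentration giving 50% decrease in net cell growth.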

HT-29 = assay: Growth inhibition of human HT-29 cells incubated for 48 hrs by sulforhodamine B assay; settings: HT-29, 48 h; how it was run: as §2
KM12 = assay: Growth inhibition of human KM12 cells incubated for 48 hrs by sulforhodamine B assay; settings: KM12, 48 h; how it was run: as §2
TK-10 = assay: Growth inhibition of human TK10 cells incubated for 48 hrs by sulforhodamine B assay; settings: TK-10, 48 h; how it was run: as §1
[1] = read-out: LC50 (the source's name)

C=C1CC[C@@H]2[C@](C)(COC(C)=O)[C@H](OC(C)=O)CC[C@@]2(C)[C@H]1CC(Nc1ccc(S(=O)(=O)Nc2nccc(C)n2)cc1)C1=CCOC1=O (some centres undefined)
GI50 (SN12C): 2.64 µM | TGI (SN12C): 6.17 µM | CC50 (SN12C; [1]): 81.2 µM | GI50 (SK-MEL-28): 2.83 µM | LC50 (50% net cell kill) (SK-MEL-28): 36.3 µM | TGI (SK-MEL-28): 10.1 µM | GI50 (SNB-19): 6.3 µM | TGI (SNB-19): 20.7 µM | CC50 (SNB-19; [1]): 52.7 µM | GI50 (MDA-MB-468): 1.99 µM | TGI (MDA-MB-468): 4.3 µM | CC50 (MDA-MB-468; [1]): 9.3 µM | GI50 (COLO 205): 2.09 µM | TGI (COLO 205): 4.66 µM | CC50 (COLO 205; [1]): 11.9 µM | GI50 (MDA-MB-231): 3.62 µM | LC50 (concentration giving net 50% loss of initial cells) (MDA-MB-231): 40.5 µM | TGI (MDA-MB-231): 10.2 µM | GI50 (OVCAR-5): 3.86 µM | LC50 (concentration causing net 50% loss of initial cells) (OVCAR-5): 42.2 µM | TGI (OVCAR-5): 12.8 µM | GI50 (A498): 14.8 µM | LC50 (concentration giving net 50% loss of initial cells) (A498): 54.4 µM | TGI (A498): 28.4 µM | GI50 (SW-620): 1.6 µM | TGI (SW-620): 3.68 µM | CC50 (SW-620; [1]): 8.48 µM | GI50 (ACHN): 3.64 µM | TGI (ACHN): 13 µM | CC50 (ACHN; [1]): 38.4 µM | GI50 (K562): 2.97 µM | TGI (K562): 21.7 µM | CC50 (K562; [1]): > 100 µM | GI50 (SF-268): 6.19 µM | TGI (SF-268): 20.9 µM | CC50 (SF-268; [1]): 54.2 µM | GI50 (SK-MEL-2): 6.01 µM | TGI (SK-MEL-2): 20 µM | CC50 (SK-MEL-2; [1]): 52.1 µM | GI50 (HCT-116): 1.6 µM | TGI (HCT-116): 3.56 µM | CC50 (HCT-116; [1]): 7.96 µM | GI50 (NCI-H322M): 11.3 µM | TGI (NCI-H322M): 23.9 µM | CC50 (NCI-H322M; [1]): 50.7 µM | GI50 (IGROV-1): 3.62 µM | TGI (IGROV-1): 13.6 µM | CC50 (IGROV-1; [1]): 45.5 µM | GI50 (LOX IMVI): 1.53 µM | TGI (LOX IMVI): 3.24 µM | CC50 (LOX IMVI; [1]): 6.89 µM | GI50 (HCC 2998): 4.98 µM | TGI (HCC 2998): 17.9 µM | CC50 (HCC 2998; [1]): 48.1 µM | GI50 (CCRF-CEM): 0.0073 µM | TGI (CCRF-CEM): 3.09 µM | CC50 (CCRF-CEM; [1]): > 100 µM | GI50 (DU-145): 3.36 µM | TGI (DU-145): 11.8 µM | CC50 (DU-145; [1]): 34.9 µM | GI50 (SF-539): 2.07 µM | TGI (SF-539): 4.73 µM | CC50 (SF-539; [1]): 12.4 µM | GI50 (786-0): 2.27 µM | LC50 (concentration giving net 50% loss of initial cells) (786-0): 13.8 µM | TGI (786-0): 5.06 µM | GI50 (A549): 8.19 µM | TGI (A549): 21.9 µM | CC50 (A549; [1]): 52.2 µM | GI50 (NCI/ADR-RES): 2.94 µM | LC50 (concentration giving net 50% loss of initial cells) (NCI/ADR-RES): > 100 µM | TGI (NCI/ADR-RES): 13.5 µM | GI50 (HL-60(TB)): 2.1 µM | TGI (HL-60(TB)): 5.63 µM | CC50 (HL-60(TB); [1]): > 100 µM | GI50 (HT-29): 2.02 µM | TGI (HT-29): 4.24 µM | CC50 (HT-29; [1]): 8.93 µM | GI50 (KM12): 4.59 µM | TGI (KM12): 16.4 µM | CC50 (KM12; [1]): 44.4 µM | GI50 (TK-10): 4.94 µM | TGI (TK-10): 15.8 µM | CC50 (TK-10; [1]): 40.4 µM
